Source: PubChem BioAssay (several laboratories)
HUVEC inhibit = inhibitors of HUVEC proliferation, primary screen, cell-based, 384-well; CellTiter-Glo luminescence, 72 h; active compounds read low; viability, % at 10 µM (by protocol); 86,000 compounds, 1.1% hits; AID 648, 2007;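 active means viability at or below 30%; inactive means viability above 30%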;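 further: 100% = median luminescence of DMSO-only cell control wells on each plate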
Jurkat viability = cytotoxicity toward Jurkat T cells, primary screen, cytotoxicity control, cell-based, Jurkat E6.1, 60K MLSMR library; Jurkat E6.1 viability, ATP luminescence, 48 h; inhibition, % at 4 µM; 56,000 compounds, 1.2% hits;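 active means inhibition above the mean inhibition of all tested compounds plus 3 SD, cut at about 28% in these data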
Fibroblast inh = antiproliferative effect on LL 47 fibroblasts – human, LL 47 cells, CellTiter-Glo luminescence, primary screen | LL 47 human lung fibroblast viability, ATP luminescence; active compounds read low | viability, % at 10 µM | 85,000 compounds, 1.1% hits | AID 719, 2007;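 active means viability at or below 50% in the single dose screen; inactive means viability above 50%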;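 further: compound exposure lasted 72 h before the ATP readout; 100% = median luminescence of untreated cell-only wells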
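Test system: LL 47 human lung fibroblasts / Quantity: 1,150 cells in each well / Medium: IMEM growth medium with 15% fetal bovine serum / Incubation: 72 h compound exposure at 37 °C after overnight plating / Detection: CellTiter-Glo luminescence measuring cellular ATP / Read-out: % viability versus median cells-only luminescence / Benchmarks: cell-only wells, no compound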
H69AR growth 86K = proliferation blockers of H69AR lung cancer cells, primary screen, cell-based, human, 86K library; H69AR lung tumor viability, ATP luminescence, 72 h; active compounds read low; viability, % at 10 µM; 85,000 compounds, 6% hits; AID 598, 2007;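 active means viability at or below 40%; inactive means viability above 40%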;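 further: multidrug resistant small cell line overexpressing MRP-1 efflux transporter; 100% = mean luminescence of untreated control wells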
* hit, by the source's call; . = no result given. Sampled rows, rich in hits. Any-hit rate of the full collection: about 6.6%.

SMILES	HUVEC inhibit	Jurkat viability	Fibroblast inh	H69AR growth 86K
O=C(Nc1ccccc1C(=O)Nc1ccc2c(c1)OCO2)c1ccco1	77	.	90	34*
CCc1ccc(N2CC(C(=O)OCC(=O)Nc3cc(C)on3)CC2=O)cc1 (centres undefined)	104	-4	.	37*
Cc1cccc(Cn2c(=O)c3c(nc4n3CCCN4Cc3ccccc3)n(C)c2=O)c1	94	2	86	66
COCCn1c(C)cc(C(=O)CSc2nnc(-c3cccnc3)n2-c2ccccc2F)c1C	131	3	97	76
CCCC(=Nc1ccc(N)cc1)C1=C(O)C(C(=O)OC)C(C)(C)CC1=O (centres undefined)	88	.	100	20*
COc1cc(-c2ccccc2)nc2ccccc12	84	.	102	75
CCc1ccc(NC(=O)CCc2nc3cccnc3n2Cc2ccc(OC)cc2)cc1	64	.	45*	18*
CN1C(=S)SC(N(O)C(=O)Nc2ccccc2)C1(C)C (centres undefined)	102	.	102	96
Cc1csc(C(C#N)C(=O)c2cc3ccccc3o2)n1 (centres undefined)	79	.	100	87
O=c1cc(Nc2ccc3c(c2)OCCO3)[nH]c(=O)n1-c1ccc(Br)cc1	83	.	95	37*
C=CCn1c(=O)c2ccccc2n2c(SCc3nnc(-c4ccccc4Br)o3)nnc12	98	5	87	65
CCC(C(=O)O/N=C(\N)c1ccccc1)c1ccccc1 (centres undefined)	75	.	74	1.2*
COc1ccc(-n2c(O)c(Cc3ccccc3)c(=O)n3nc(-c4ccccc4)c(=O)cc23)cc1	101	.	104	94
COCCOC(=O)c1[nH]c2c(c1C)C(=O)CC(c1ccco1)C2 (centres undefined)	45	92*	53	26*
CCN1CCN(c2cc(C(C)(C)C)nc3c(-c4ccccc4)c(C)nn23)CC1	3.2*	.	9.8*	38*
COC(=O)Cn1c(=O)cnc2ccccc21	100	-2	101	98
COc1cc(C2c3c(-c4cc(C)cc(C)c4O)n[nH]c3C(=O)N2CCCO)cc(OC)c1OC (centres undefined)	86	-3	92	56
CCc1ccc2c(c1)C1(NN=C(c3ccc(C)cc3)S1)C(=O)N2 (centres undefined)	9.8*	.	47*	2.3*
O=S1(=O)c2ccccc2N=NN1Cc1cc(Cl)cc(Cl)c1	78	.	47*	1.2*
COCCOC(=O)c1c(C)oc2ccc(OC(=O)c3ccc4c(c3)OCO4)cc12	98	1	105	.
Cc1ccc(-c2nnn(CC(=O)Nc3ccc(S(=O)(=O)N4CCC(C)CC4)cc3)n2)cc1	66	-4	68	21*
CC1(C)CC(=O)c2c(n(-c3cccc4ccccc34)ccc2=O)C1	103	.	100	87
N#Cc1c(NC(=O)CSc2nnnn2C2CCCC2)sc2c1CCCC2	102	-6	93	7.7*
C=CCn1c(Cc2cccs2)nnc1SC/C=C/c1ccccc1	107	.	95	88
CCCCn1c(=N)n(CC(O)COc2ccccc2)c2ccccc21 (centres undefined)	98	7	103	78
SMILES	HUVEC inhibit	Jurkat viability	Fibroblast inh	H69AR growth 86K
CC1CCCC(C)N1C(=O)CSc1nnc(-c2c[nH]c3ccccc23)o1 (centres undefined)	80	0	89	83
COc1ccc(-c2ccc(-c3nnn(CC(=O)N4CCOCC4)n3)cc2)cc1	85	-10	38*	24*
C=CCOC(=O)c1[nH]c2c(c1C)C(=O)CC(c1cc(OC)c(OC)c(OC)c1)C2 (centres undefined)	85	43*	98	64
COc1ccc(C(=O)c2ccc(OC)c3cccc(O)c23)cc1OC	77	.	90	74
CC[C@H](C)[C@H](NC(=O)c1ccc(Cl)cc1)C(=O)OCC(=O)c1ccc2c(c1)NC(=O)CO2	5.4*	.	21*	2.6*
O=C(NNC(=S)NC(=O)c1ccccc1[N+](=O)[O-])c1ccccc1	73	.	92	25*
O=C(/C=C/c1ccccc1)NNC(=O)C1CC1	94	.	104	95
N#CC(C#N)=c1ccc2c(c1)N1C3=C(CCCC3)CC3CCCCC31N=2 (centres undefined)	68	-2	62	18*
CSc1nnc(-c2cccc(C)c2)n1N	102	.	106	110
CC(C)(C)n1nnnc1C(c1cccs1)N(Cc1cccnc1)Cc1ccccc1Cl (centres undefined)	70	.	89	4.0*
COc1ccc2cc3cc(C(=O)NCc4ccco4)oc3nc2c1	74	.	107	93
CCCC(=O)C1=C(O)C(C(=O)OC)C(C)(C)CC1=Nc1ccc(N)cc1 (centres undefined)	95	.	97	81
Cc1ccnc(NC(=O)CCCOc2cc(=O)n(C)c3ccccc23)c1	.	89*	.	.
CCC(NC(=O)NCc1cccnc1)(C(F)(F)F)C(F)(F)F	92	8	101	98
Cc1cc(Cl)ccc1N=Cc1c(O)n(C)c(=O)n(C)c1=O	96	8	.	89
Cc1ccc(Cl)cc1NC(=O)c1cnn2c1NC(c1ccco1)CC2C(F)(F)F (centres undefined)	101	.	99	78
CCOC(=O)C1=c2/c(=C/c3ccccc3OC)c(N)c(C#N)n2C(=O)C(c2ccccc2OC)S1 (centres undefined)	27*	.	55	3.4*
CCOC(=O)c1c(CN2CCCCC2)n(C)c2ccc(OC)c(S(=O)(=O)c3ccccc3)c12	97	.	99	84
C=CCn1c(SCc2csc(C)n2)nc2sc3c(c2c1=O)CCC(C)C3 (centres undefined)	87	.	88	31*
COc1ccccc1-c1nnc2n1N=C(c1ccc(O)c(O)c1)CS2	51	.	38*	21*
CC1Cc2ccccc2N1C(=O)CSc1nnnn1C1CCCC1 (centres undefined)	117	.	97	84
Cc1ccc(C)c(NC2=C(Cl)C(=O)OC2OC(=O)c2ccco2)c1 (centres undefined)	79	.	91	9.4*
CCc1nnc2n1N=C(c1ccc(-c3ccc(Cl)cc3Cl)o1)CS2	97	4	95	84
NC(=O)SCC(=O)Nc1ccc(Cl)c(Cl)c1	65	-2	95	11*
CC[C@@H](C)[C@H](NC(=O)OC(C)(C)C)c1nnc(S(=O)(=O)Cc2cc(C)ccc2C)o1	39	22	14*	0.2*
SMILES	HUVEC inhibit	Jurkat viability	Fibroblast inh	H69AR growth 86K
COc1ccc(-c2nnc3c4ccccc4c(C)nn23)cc1	69	.	79	32*
CCN(CC)CC(=O)Nc1ccc2c(c1)N(C(=O)CN(CC)CC)c1ccccc1CC2	89	.	91	82
CN(C)CCC(=O)NCC1OCCc2ccccc21 (centres undefined)	99	.	112	91
COc1cc(/C=C(/C(=O)c2cccs2)c2nc3ccccc3[nH]2)ccc1O	38	.	11*	2.0*
COc1ccc2cc3cc(C(=O)Nc4ccccc4N4CCN(C)CC4)oc3nc2c1	3.6*	5	28*	29*
CCCCNS(=O)(=O)c1ccc(NC(=O)c2c(-c3ccccc3Cl)noc2C)cc1	69	.	71	33*
